The results in this text go back to ChEMBL document CHEMBL5030540 (J Med Chem, 2021).

SMILES strings stand for the structures. pEC50: −log10 of the molar value. Activity calls are given as the source filed them. No cut-off for these calls is given here.

Data set [1] has as its target T1, Mu-type opioid receptor (Homo sapiens, UniProt P35372). Description: Agonist activity at human MOR expressed in HEK-293T cells assessed as inhibition of forskolin-stimulated cAMP accumulation incubated for 30 mins by Glo-sensor cAMP assay relative to DAMGO. Type of data set: functional, cell-based. As to conditions: HEK293T. In short, it runs like this:
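HEK293T cells transiently co-transfected with human MOR and a luciferase-based cAMP biosensor. Gαi-mediated cAMP inhibition read by luminescence. […] EC50 given as pEC50 ± SEM, triplicate runs.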
A general note: Cyclic AMP is a second messenger, typically raised through Gs and lowered through Gi signalling.

Data set [2] deals with T1, Mu-type opioid receptor. Description: Agonist activity at human MOR receptor expressed in HTLA cells co-expressing TEV-fused-beta-arrestin2 assessed as induction of beta-arrestin2 recruitment by Tango assay relative to DAMGO. Type of data set: functional, cell-based. In a few lines: (§1)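 HTLA cells expressing TEV-fused β-arrestin2 transiently transfected with a human MOR Tango construct. β-arrestin2 recruitment measured. […] Mean pEC50 ± SEM and Emax% ± SEM from triplicate runs.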
(In general: Activated receptors often draw arrestin, which recruitment assays turn into a signal.)

The target in data set [3] is T1, Mu-type opioid receptor. Description: Agonist activity at human MOR expressed in HEK293T cells assessed as inhibition of forskolin-stimulated cAMP accumulation incubated for 30 mins by Glo-sensor cAMP assay. Type of data set: functional, cell-based. In short, it runs like this: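 HEK293T cells transiently co-transfected with human MOR and a luciferase-based cAMP biosensor. Gαi-mediated cAMP inhibition read by luminescence. EC50 given as pEC50 ± SEM, triplicate runs.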

The nature of data set [4]: Toxicity in C57BL/6 mouse model assessed as charcoal distance travel at 15 mg/kg, sc measured after 3 hrs by gastrointestinal transit assay (reference value: 29.5 +/- 1 cm). The data set is classed as organism-based. As to conditions: in vivo.
The nature of data set [5]: Toxicity in C57BL/6 mouse model assessed as conditioned place preference at 10 mg/kg, IP. The data set is classed as organism-based. As to conditions: in vivo. In short, it runs like this:
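Counterbalanced two-compartment place conditioning in C57BL/6J mice. […] Time on drug-paired side over a 20 min test compared with preconditioning by Welch-corrected t test.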

The target in data set [6] is T1, Mu-type opioid receptor. Put plainly: Agonist activity at human MOR receptor expressed in HTLA cells co-expressing TEV-fused-beta-arrestin2 assessed as induction of beta-arrestin2 recruitment by Tango assay. The data set is classed as functional, cell-based. In short, it runs like this: as §1
Data set [7] deals with T1, Mu-type opioid receptor. Description: Partial agonist activity at human MOR expressed in HEK293T cells co-expressing Galpha-RLuc8:Gbeta:Ggamma-GFP2 assessed as maximal Gi-1 activation measured after 15 mins by BRET assay relative to control. Type of data set: functional, cell-based. The following applies: filed as partial agonist. (In general: Bioluminescence resonance energy transfer reports proximity on the nanometre scale.)

Data set [8] deals with T1, Mu-type opioid receptor. Put plainly: Agonist activity at human MOR expressed in CHO-K1 cells co-expressing beta-arrestin2 assessed as beta-arrestin2 EFC recruitment measured after 90 mins by PathHunter assay. The data set is classed as functional, cell-based. In short, it runs like this: (§2)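 CHO-K1 cells stably expressing human μOR grown to confluency and seeded overnight at 37 °C, 5% CO2. 5× dilution series of compound in Opti-MEM added for 90 min at 37 °C. Detection reagent then added for 60 min at room temperature in the dark, and chemiluminescence read.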

In data set [9] the target is T1, Mu-type opioid receptor. Description: Partial agonist activity at human MOR expressed in HEK293T cells co-expressing Galpha-RLuc8:Gbeta:Ggamma-GFP2 assessed as Galpha-i/o activation measured after TRUPATH assay. Type of data set: functional, cell-based. As to conditions: filed as partial agonist.
Data set [10] concerns the target GABA-A receptor; anion channel (Rattus norvegicus) (UniProt O09028+P15431+P18506+P18508+P19969+P20236+P23574+P23576+P28471+P28473+P30191+P62813+P63079+P63138+Q91ZM7+Q9ES14). Put plainly: Partial agonist activity at GABAA receptor in rat brain slice assessed as induction of receptor-mediated inhibitory postsynaptic current at 10 uM by Whole cell electrophysiology. The data set is classed as tissue-based. The following applies: filed as partial agonist. In a few lines:
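Horizontal VTA slices (200 μm) from male Sprague–Dawley rats. Whole-cell voltage clamp at −70 mV, 33 °C, KCl internal. GABAA IPSCs isolated with 10 μM DNQX and evoked by paired pulses every 10 s. Drug (10 μM) bath applied. Mean IPSC amplitude at minutes 4–7 of drug compared with the 4 min baseline.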

In data set [11] the target is Voltage-dependent L-type calcium channel subunit alpha-1C (Rattus norvegicus, UniProt P22002). Description: Displacement of [3H]Diltiazem from Cav1.2 in rat brain at 10 uM incubated for 120 mins by radiometric scintillation counting analysis. The following applies: 2 h. Type of data set: tissue-based.
Chain of Voltage-dependent L-type calcium channel subunit alpha-1C (P22002 whole entry): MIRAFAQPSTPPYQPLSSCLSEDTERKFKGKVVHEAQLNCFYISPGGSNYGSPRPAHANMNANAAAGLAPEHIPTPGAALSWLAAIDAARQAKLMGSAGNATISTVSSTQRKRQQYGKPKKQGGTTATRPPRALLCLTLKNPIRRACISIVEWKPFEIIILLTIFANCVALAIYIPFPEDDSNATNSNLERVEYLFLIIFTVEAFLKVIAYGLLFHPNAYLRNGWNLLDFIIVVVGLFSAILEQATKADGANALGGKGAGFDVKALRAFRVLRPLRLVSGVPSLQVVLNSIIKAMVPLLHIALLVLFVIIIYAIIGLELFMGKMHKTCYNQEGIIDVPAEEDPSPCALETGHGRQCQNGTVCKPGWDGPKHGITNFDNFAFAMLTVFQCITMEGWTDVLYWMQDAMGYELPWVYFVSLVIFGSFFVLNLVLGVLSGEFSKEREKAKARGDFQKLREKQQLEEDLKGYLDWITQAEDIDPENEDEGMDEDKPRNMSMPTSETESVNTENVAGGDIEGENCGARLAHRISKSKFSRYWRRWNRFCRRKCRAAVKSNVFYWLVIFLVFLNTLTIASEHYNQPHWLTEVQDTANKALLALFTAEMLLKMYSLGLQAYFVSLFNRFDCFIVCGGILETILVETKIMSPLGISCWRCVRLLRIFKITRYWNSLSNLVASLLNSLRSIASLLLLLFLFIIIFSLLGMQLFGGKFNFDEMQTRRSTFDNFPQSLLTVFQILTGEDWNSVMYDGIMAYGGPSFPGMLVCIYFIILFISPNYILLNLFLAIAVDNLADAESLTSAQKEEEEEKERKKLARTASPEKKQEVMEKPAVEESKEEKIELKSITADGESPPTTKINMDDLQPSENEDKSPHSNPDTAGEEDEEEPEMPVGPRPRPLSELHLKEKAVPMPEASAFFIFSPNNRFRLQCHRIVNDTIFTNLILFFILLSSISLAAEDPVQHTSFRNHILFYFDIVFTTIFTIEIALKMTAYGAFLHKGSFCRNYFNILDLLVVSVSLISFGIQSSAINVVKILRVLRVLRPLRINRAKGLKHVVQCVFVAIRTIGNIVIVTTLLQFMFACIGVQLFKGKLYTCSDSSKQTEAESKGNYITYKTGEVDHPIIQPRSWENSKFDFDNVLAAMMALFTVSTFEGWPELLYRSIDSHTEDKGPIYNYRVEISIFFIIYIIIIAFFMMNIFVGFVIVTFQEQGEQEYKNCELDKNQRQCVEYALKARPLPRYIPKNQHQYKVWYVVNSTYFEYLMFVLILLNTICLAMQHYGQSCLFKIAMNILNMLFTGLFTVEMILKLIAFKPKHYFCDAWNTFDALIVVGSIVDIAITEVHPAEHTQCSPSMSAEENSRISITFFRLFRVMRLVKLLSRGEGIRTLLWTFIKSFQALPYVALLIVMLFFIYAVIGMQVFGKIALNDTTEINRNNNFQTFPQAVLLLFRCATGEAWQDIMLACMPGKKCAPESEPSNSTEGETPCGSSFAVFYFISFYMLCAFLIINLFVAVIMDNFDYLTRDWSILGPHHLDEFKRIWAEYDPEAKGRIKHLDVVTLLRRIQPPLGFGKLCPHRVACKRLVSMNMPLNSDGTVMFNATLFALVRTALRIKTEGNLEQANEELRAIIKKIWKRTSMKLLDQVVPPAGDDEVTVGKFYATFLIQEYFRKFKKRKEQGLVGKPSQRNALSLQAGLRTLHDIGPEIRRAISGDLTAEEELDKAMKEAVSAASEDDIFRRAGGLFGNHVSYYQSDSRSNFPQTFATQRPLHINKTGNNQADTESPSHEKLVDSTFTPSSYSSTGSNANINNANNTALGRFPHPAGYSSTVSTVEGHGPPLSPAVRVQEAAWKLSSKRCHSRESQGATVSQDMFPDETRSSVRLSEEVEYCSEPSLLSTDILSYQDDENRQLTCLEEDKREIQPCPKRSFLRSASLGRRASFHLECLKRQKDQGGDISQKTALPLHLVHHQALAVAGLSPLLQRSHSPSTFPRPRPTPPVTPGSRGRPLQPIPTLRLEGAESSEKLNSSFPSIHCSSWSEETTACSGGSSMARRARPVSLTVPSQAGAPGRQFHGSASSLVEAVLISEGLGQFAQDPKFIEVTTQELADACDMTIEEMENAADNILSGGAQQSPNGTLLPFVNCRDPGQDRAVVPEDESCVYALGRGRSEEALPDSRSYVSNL
In data set [12] the target is Mu-type opioid receptor (Mus musculus) (UniProt P42866). Put plainly: Partial agonist activity at mouse MOR expressed in HEK293T cells assessed as Nb33 recruitment by BRET assay relative to control. The data set is classed as functional, cell-based. In short, it runs like this: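 HEK293T cells transfected with murine MOR-NanoLuc (1 μg) and Nb33-Venus (4 μg) using PEI and used 48 h later. Cells in PBS given coelenterazine H (5 μM), ligand added at 5 min, BRET read 10 min later. Three-parameter fit; ≥3 independent trials in triplicate.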
Chain of Mu-type opioid receptor (Mus musculus) (P42866 whole entry): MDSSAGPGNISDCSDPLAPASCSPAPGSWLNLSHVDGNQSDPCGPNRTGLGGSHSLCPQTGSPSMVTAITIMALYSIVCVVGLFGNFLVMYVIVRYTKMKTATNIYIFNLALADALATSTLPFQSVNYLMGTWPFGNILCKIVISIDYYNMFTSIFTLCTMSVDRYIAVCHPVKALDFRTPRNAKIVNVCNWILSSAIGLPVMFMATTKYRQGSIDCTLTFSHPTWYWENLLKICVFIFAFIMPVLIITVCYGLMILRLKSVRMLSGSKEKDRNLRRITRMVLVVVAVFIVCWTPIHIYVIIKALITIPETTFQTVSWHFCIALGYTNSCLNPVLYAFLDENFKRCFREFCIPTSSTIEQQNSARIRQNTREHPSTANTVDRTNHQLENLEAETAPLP

The target of data set [13] is T1, Mu-type opioid receptor. Description: Agonist activity at human MOR expressed in CHO-K1 cells co-expressing beta-arrestin2 assessed as beta-arrestin2 EFC recruitment measured after 90 mins by PathHunter assay relative to control. The data set is classed as functional, cell-based. In short, it runs like this:
as §2

Setting [14] is: HTLA230, filed as partial agonist.

T1 sequence (P35372 whole entry): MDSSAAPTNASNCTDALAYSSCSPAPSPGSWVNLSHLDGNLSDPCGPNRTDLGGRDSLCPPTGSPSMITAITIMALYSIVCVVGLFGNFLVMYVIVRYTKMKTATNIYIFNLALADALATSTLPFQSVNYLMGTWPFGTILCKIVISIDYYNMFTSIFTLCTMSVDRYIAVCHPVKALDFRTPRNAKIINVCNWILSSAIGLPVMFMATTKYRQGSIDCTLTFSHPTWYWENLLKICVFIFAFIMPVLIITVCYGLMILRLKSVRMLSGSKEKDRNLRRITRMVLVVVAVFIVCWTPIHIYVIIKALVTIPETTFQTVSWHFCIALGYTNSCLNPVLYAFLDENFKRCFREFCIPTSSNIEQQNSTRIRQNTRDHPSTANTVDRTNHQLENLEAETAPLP

On to `CC[C@@H]1CN2CCc3c([nH]c4c(C)ccc(OC)c34)[C@@H]2C[C@@H]1/C(=C\OC)C(=O)OC`, for which the results for the Emax in data set [1] (filed as agonist) and in data set [2] (HTLA230) were 83.9% and under 20%, respectively. Further, in data set [3], the negative-log EC50 (pEC50) is 7.15.
Turning to `CC[C@@H]1CN2CC[C@@]3(O)C(=Nc4ccc(-c5ccccc5)c(OC)c43)[C@@H]2C[C@@H]1/C(=C\OC)C(=O)OC`, the maximal response (Emax) in [1] (filed as agonist) is 88.7%; in data set [2] (HTLA230) it was under 20%. In addition, the pEC50 in data set [3] is 6.98.
Consider `CC[C@@H]1CN2CCc3c([nH]c4cccc(-c5ccccc5)c34)[C@@H]2C[C@@H]1/C(=C\OC)C(=O)OC`, for which the maximal effect (Emax) was 46.1% in data set [1] (filed as agonist) and under 20% in data set [2] (HTLA230). The negative-log EC50 (pEC50) in [3] is 7.08.
On the same counts, the results for `CC[C@@H]1CN2CCc3c([nH]c4c(-c5ccccc5)ccc(OC)c34)[C@@H]2C[C@@H]1/C(=C\OC)C(=O)OC` are 50.4%, under 20% and 5.95.
With `CN1CC[C@]23c4c5ccc(O)c4O[C@H]2[C@@H](O)C=C[C@H]3[C@H]1C5` [MORPHINE], the Activity in [4] was 5.07 cm; in data set [5] it was “Toxic”.
Turning to `CC[C@@H]1CN2CCc3c([nH]c4cccc(OC)c34)[C@@H]2C[C@@H]1/C(=C\OC)C(=O)OC`, the maximal effect (Emax) in data set [1] (filed as agonist) is 84.7%; in data set [2] (HTLA230), under 20%.
`CC[C@@H]1CN2CCc3c([nH]c4cccc(C)c34)[C@@H]2C[C@@H]1/C(=C\OC)C(=O)OC`: the maximal effect (Emax) is 97.1% in [1] (filed as agonist) and under 20% in data set [2] (HTLA230). In addition, in data set [3], the pEC50 is 7.08.
As to `CC[C@@H]1CN2CC[C@@]3(O)C(=Nc4c(-c5ccccc5)ccc(OC)c43)[C@@H]2C[C@@H]1/C(=C\OC)C(=O)OC`, the maximal response (Emax) in data set [1] and in data set [2] (HTLA230) was under 20% each time. In addition, the pEC50 in [3] was 4.76.
Consider `CC[C@@H]1CN2CC[C@@]3(O)C(=Nc4ccc(C)c(OC)c43)[C@@H]2C[C@@H]1/C(=C\OC)C(=O)OC`, for which the Emax was 9.58% in [1] (filed as agonist) and under 20% in data set [2] (HTLA230). For the same compound, the pEC50 in data set [3] is 7.52.
Take `CC[C@@H]1CN2CC[C@@]3(O)C(=Nc4c(C)ccc(OC)c43)[C@@H]2C[C@@H]1/C(=C\OC)C(=O)OC`: the Emax was 69.3% in [1] (filed as agonist) and under 20% in [2] (HTLA230). In addition, in data set [3], the pEC50 was 7.95.
For `CC[C@@H]1CN2CC[C@@]3(O)C(=Nc4c(-c5ccoc5)ccc(OC)c43)[C@@H]2C[C@@H]1/C(=C\OC)C(=O)OC`, in that order: 61.8%, under 20% and 5.81.
For `CC[C@@H]1CN2CCc3c([nH]c4c(-c5ccoc5)ccc(OC)c34)[C@@H]2C[C@@H]1/C(=C\OC)C(=O)OC`, the Emax in data set [1] (filed as agonist) was 78.2%; in [2] (HTLA230) it was under 20%. The pEC50 in data set [3] was 6.73.
On the same counts, the results for `CC[C@@H]1CN2CCc3c([nH]c4cccc(-c5ccoc5)c34)[C@@H]2C[C@@H]1/C(=C\OC)C(=O)OC` are 70.2%, under 20% and 7.03.
Regarding `CC[C@@H]1CN2CC[C@@]3(O)C(=Nc4ccc(-c5ccoc5)c(OC)c43)[C@@H]2C[C@@H]1/C(=C\OC)C(=O)OC`, the figures for the maximal effect (Emax) in data set [1] (filed as agonist) and in data set [2] (HTLA230) were 100% and 31.3%, respectively. The pEC50 in data set [6] is 5.09; in data set [3] it was 6.27.
Consider `CC[C@@H]1CN2CC[C@@]3(O)C(=Nc4cccc(C)c43)[C@@H]2C[C@@H]1/C(=C\OC)C(=O)OC`, for which the Emax was 60% in data set [7]; 108% in data set [1] (filed as partial agonist); 110% in data set [2] (setting [14]); 31% in data set [8]; 20% in data set [12]; under 20% in data set [13]. Besides, the outcome in data set [9] and in data set [10] was Active. The negative logarithm of the EC50 (pEC50) in [6] is 4.98; in [3], 8.28. In addition, in [11], the outcome was Active.
For the compound `CC[C@@H]1CN2CCc3c([nH]c4ccc(-c5ccccc5)c(OC)c34)[C@@H]2C[C@@H]1/C(=C\OC)C(=O)OC`, the values for the Emax in data set [1] (filed as agonist) and in data set [2] (HTLA230) were 73.9% and under 20%, respectively. For the same compound, in data set [3], the pEC50 is 5.42.
As to `CC[C@@H]1CN2CC[C@@]3(O)C(=Nc4cccc(-c5ccccc5)c43)[C@@H]2C[C@@H]1/C(=C\OC)C(=O)OC`, the Emax in [7] was 60%; in data set [1] (filed as partial agonist), 108%; in data set [2] (setting [14]), 283%; in data set [8], 31%; in [12], 20%; in data set [13] it was under 20%. For the same compound, the outcome in data set [9] and in data set [10] was Active. The pEC50 in data set [6] is 4.72; in [3], 7.44. Besides, the result in data set [11] was Active.
On to `CC[C@@H]1CN2CC[C@@]3(O)C(=Nc4cccc(OC)c43)[C@@H]2C[C@@H]1/C(=C\OC)C(=O)OC`, for which the Emax in data set [1] (filed as agonist) is 95.5%; in [2] (HTLA230), under 20%.
Turning to `CC[C@@H]1CN2CCc3c([nH]c4ccc(C)c(OC)c34)[C@@H]2C[C@@H]1/C(=C\OC)C(=O)OC`, the figures for the Emax in data set [1] (filed as agonist) and in [2] (HTLA230) were 96.5% and under 20%, respectively. For the same compound, in data set [3], the pEC50 was 6.43.
On to `CC[C@@H]1CN2CCc3c([nH]c4ccc(-c5ccoc5)c(OC)c34)[C@@H]2C[C@@H]1/C(=C\OC)C(=O)OC`, for which the Emax in [1] (filed as agonist) was 90.8%; in data set [2] (HTLA230) it was under 20%. The negative logarithm of the EC50 (pEC50) in [3] is 7.07.

As usually defined, the Emax is the size of the effect at its maximum, as opposed to the concentration needed. The term pEC50 denotes the negative decadic logarithm of the EC50, by convention in mol/L.
